Sampled rows, rich in hits. Any-hit rate of the full collection: about 1.6%.
PPC-1+TRAIL kill – PPC-1 cancer cell killing with TRAIL present. PPC-1 cells + TRAIL, ATPLite viability luminescence. cell killing (% activity), % at 4 µM or 5 µM. actives 0.41% (n = 220,000). AID 1443;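 active = cell killing above 50% in the first pass at 4 µM, then a duplicate retest at 5 µM averaging 50% or more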;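 note: plate controls were cells with TRAIL plus DMSO for no effect and medium-only wells lacking cells for full effect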
C8 TRAIL sens – caspase-8 TRAIL sensitization; NB7+C8 cells + TRAIL, ATPlite viability luminescence; inhibition (viability loss, TRAIL sensitization), % at 10 µM; actives 1% (n = 360,000); AID 624354;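 active = compounds causing at least 50% loss of cell viability in the single-dose screen, relative to plate controls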
FLuc inh counter – inhibits firefly luciferase, flagging false hits in luciferase inhibition screens; P08659; ATPLite firefly luciferase biochemical luminescence, 10 min; inhibition, % at 10 µM; actives 1.5% (n = 200,000);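 active = inhibition above about 50% when tested at 10 µM, limit read from the data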
Target sequence (P08659 whole entry, looked up): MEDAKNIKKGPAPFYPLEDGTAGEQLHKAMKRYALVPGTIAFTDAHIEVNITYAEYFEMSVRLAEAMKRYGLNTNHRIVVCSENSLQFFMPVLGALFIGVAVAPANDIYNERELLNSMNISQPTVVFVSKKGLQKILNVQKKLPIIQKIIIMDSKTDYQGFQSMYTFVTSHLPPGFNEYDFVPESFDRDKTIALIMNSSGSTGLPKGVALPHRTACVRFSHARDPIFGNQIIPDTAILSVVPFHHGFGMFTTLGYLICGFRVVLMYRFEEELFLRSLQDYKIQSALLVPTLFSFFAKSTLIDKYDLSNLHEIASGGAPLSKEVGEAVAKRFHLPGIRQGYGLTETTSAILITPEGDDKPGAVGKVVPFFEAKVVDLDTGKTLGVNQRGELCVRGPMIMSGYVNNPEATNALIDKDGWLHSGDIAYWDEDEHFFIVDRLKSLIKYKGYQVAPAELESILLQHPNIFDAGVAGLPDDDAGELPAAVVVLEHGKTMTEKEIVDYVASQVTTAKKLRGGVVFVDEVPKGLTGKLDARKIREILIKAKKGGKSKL
FLuc stim CS – affects firefly luciferase, flagging false hits in luciferase stimulation screens | P08659 | ATPlite luciferase biochemical, luminescence, 10 min; 0 = ATP-free wells, 1 = DMSO control | AID 1027 | 200,000 tested, under 10 active | activation factor at 10 µM;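 active = luciferase activation factor, scaled between plate controls, of at least 2 with compound at 10 µM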
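Assay system: Luciferase/luciferin detection reagent, cell-free biochemical luciferase assay / Also added: ATP substrate / Schedule: 10 min at ambient temperature / Measured by: luminescence measurement of luciferase light output / Benchmarks: low control with PBS replacing ATP, high control enzyme plus ATP without compound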
* marks the source's active call; other numbers are inactive results; . = not tested or not shown.

SMILES	PPC-1+TRAIL kill	C8 TRAIL sens	FLuc inh counter	FLuc stim CS
COC(=O)c1c(NC(=O)c2ccc(C(=O)c3ccccc3)cc2)sc2c1CC(C)(C)NC2(C)C	.	46	.	.
COc1cccc(OCc2ccc(Cl)cc2)c1C#N	31	59*	.	.
Cc1ccc(S(=O)(=O)N2CCCCC2)cc1NC(=O)Cn1ncc(Cl)c(Cl)c1=O	.	96*	.	.
CC[C@H](C)[C@H]1O[C@]2(CC[C@@H]1C)C[C@@H]1C[C@@H](CC=C(C)[C@@H](O[C@H]3C[C@H](OC)[C@@H](O[C@H]4C[C@H](OC)[C@@H](O)[C@H](C)O4)[C@H](C)O3)[C@@H](C)C=CC=C3CO[C@@H]4[C@H](O)C(C)=C[C@@H](C(=O)O1)[C@]34O)O2	.	71*	.	.
CC(=O)Nc1ccc(NC(=O)COc2ccc3c(c2)CCC3)cc1	22	-3	-2	1
CCOC(=O)c1c(NC(=O)C(=O)N/N=C/c2ccccc2OC)sc2c1CCCCC2	13	-7	59*	0.4
NC(=O)c1sc2nc(-c3ccccc3)c3c(c2c1N)CCCC3	.	1	-4	1
CCc1nc2c(OCc3cccc(OC)c3)cccn2c1N(C)C(=O)c1ccccc1F	.	10	.	.
CCOC(=O)c1ccc(C(=O)NNC(=O)C2CC=CCC2)cc1 (configuration not stated)	.	-1	.	.
CCOC(=O)c1csc(NC(=O)c2ccc(OC)c(OC)c2)n1	12	-8	-2	1
COc1ccc(C(=O)Nc2ccccc2C(=O)N/N=C/c2ccco2)cc1	50	84*	97*	0
CN(c1ccccc1)S(=O)(=O)c1ccc(C(=O)NCc2ccc(F)cc2)cc1	.	4	.	.
Cc1[nH]n(C(N)=S)c(=O)c1N=Nc1ccc2ccccc2c1	33	21	63*	0.4
O=C(O)c1cccc(NC(=O)c2ccc(Cl)c(S(=O)(=O)N3CCCCCC3)c2)c1	28	38	65*	0.3
O=C(O)CSc1ncnc2nc[nH]c12	-3	11	-6	1.1
CCOc1cc(/C=N\NC(=O)CC(=O)NCCc2ccccc2)ccc1O	8	3	-6	1.1
Cc1cc2c(=Cc3ccc(N(C)C)cc3)c3ccccc3n2[n+]1C	.	31	.	.
O=C1c2ccccc2NC(c2ccccc2)N1/N=C/c1ccccc1 (configuration not stated)	36	55*	3	1
O=C(Nc1nnc(-c2ccco2)o1)c1cccc(Cl)c1	10	3	0	1
O=C1NN(c2ccccc2)C(=O)C1=Cc1ccccc1O	.	-7	.	.
Cc1ccc2cc(NC(=O)CC(CC(=O)O)c3ccccc3)ccc2n1 (configuration not stated)	.	-17	.	.
CC(=O)c1cccc(NC(=O)CN2C=NS(=O)(=O)c3ccc(C)cc32)c1	.	-11	.	.
Cc1ccc(C(=O)O/N=C(\N)c2nonc2N)cc1	-7	-4	84*	0.2
C(=N\c1nc2ccccc2[nH]1)/c1cccs1	12	-7	71*	0.3
O=C(O)c1ccc(CN2C(=O)c3cccc4c([N+](=O)[O-])ccc(c34)C2=O)cc1	.	58*	.	.
SMILES	PPC-1+TRAIL kill	C8 TRAIL sens	FLuc inh counter	FLuc stim CS
CSc1ccc(C2NC(=O)c3ccccc3N2)cc1 (configuration not stated)	.	51*	.	.
COCCNC(=S)c1ccc(Br)cc1	10	10	-1	1
Cc1ccc(NC(=O)Cn2cnc([N+](=O)[O-])c2)cc1C	.	-17	.	.
CCC(C)(C)c1ccc(OCCCC[n+]2ccccc2)c(C(C)(C)CC)c1	51*	15	-8	1.1
O=C(NC1CCCCC1)C(c1cccnc1)N(C(=O)CCl)c1ccc(F)cc1 (configuration not stated)	1	94*	-8	1.1
CCN(CC(=O)Nc1c(F)cccc1F)C(=O)CCc1nc2sc3c(c2c(=O)[nH]1)CCCC3	.	5	.	.
COc1ccc(NC(=O)Nc2cc(C)ccn2)cc1	.	59*	.	.
Fc1ccc(F)c(C2=NNC(=Nc3ccccc3F)SC2)c1	30	15	16	0.8
COc1cccc2cc(-c3nc4ccccc4[nH]3)c(=O)oc12	.	54*	.	.
CCOC(=O)c1cc2c(C)n(-c3ccc(C)cc3)c(C)c2ccc1=O	-4	59*	84*	0.2
Cc1ccc(-c2noc(C3CCN(S(C)(=O)=O)CC3)n2)o1	10	4	0	1
Cc1cccc(NC(=S)NC(=O)C(c2ccccc2)c2ccccc2)n1	.	-13	.	.
Cc1ccc(S(=O)(=O)c2nnn3c2nc(NC2CCN(Cc4ccccc4)CC2)c2ccccc23)cc1C	.	88*	.	.
C=CCNC(=S)N/N=C/c1ccc(C(F)(F)F)cc1	13	51*	52*	0.5
c1ccc(-c2cc3cc4c(cc3cn2)OCO4)cc1	.	51*	.	.
CCN(CC)CCOC(=O)/C=C/c1ccccc1	16	1	.	.
CCC(=O)N(C)CCc1cc2c(c(OC)c1/C=N/NC(=O)c1ccccc1O)OCO2	2	4	32	0.7
NC1=NC[C@@H](CC2CCCCC2)N1CCc1cc(C(F)(F)F)cc(C(F)(F)F)c1	.	93*	.	.
NC(Cc1ccc(C(F)(F)F)cc1)c1csc(NC(=O)Nc2ccccc2Oc2ccccc2)n1 (configuration not stated)	.	87*	.	.
Cc1ccc(OCC(=O)Nc2ccccc2C(N)=O)cc1	.	52*	.	.
CCOc1ccc(NC(=O)C2CCCN(S(=O)(=O)c3ccc4c(c3)CCCN4C(C)=O)C2)cc1 (configuration not stated)	.	-19	.	.
COc1cccc(/C=N/Nc2ccnc(=O)[nH]2)c1O	.	48*	.	.
[O-]/C(=C(\C(=S)NCc1ccccc1)[n+]1ccccc1)c1ccc(Cl)s1	4	-5	-10	1.1
CN(c1ccccc1)S(=O)(=O)c1ccc2ccccc2c1	.	13	.	.
CCc1ccc(-c2cc3c(=O)n(CC(=O)NCc4ccccc4F)ncn3n2)cc1	.	-5	.	.
SMILES	PPC-1+TRAIL kill	C8 TRAIL sens	FLuc inh counter	FLuc stim CS
Cc1ccc2nc(-c3sc4nc(C)cc(C)c4c3N)[nH]c2c1	31	56*	64*	0.4
O=C1CC(Sc2nnnn2C2CCCCC2)C(=O)N1c1ccccc1 (configuration not stated)	7	5	57*	0.4
Brc1ccccc1/C=N/Nc1ccc2ccccc2n1	6	20	37	0.6
Clc1ccccc1Nc1nc(-c2cccnc2)cs1	.	45	84*	0.2
CC(C)(C)CC(=O)NC(=S)Nc1ccccc1C(F)(F)F	10	8	-6	1.1
CCOc1ccc(N=Cc2c(O)cc(C)oc2=O)cc1	13	-27	53*	0.5
CCN(CC)c1ccc(/C=C/c2ccc3ccc(OC)cc3[n+]2CC)cc1	.	57*	.	.
Cc1ccc2nc3sc(C(=O)N4CCOCC4)c(N)c3cc2c1	-10	-10	81*	0.2
C=C(c1ccccc1Cl)[n+]1ccccc1	.	-3	.	.
Cc1ccc(-c2cc3onc(-c4ccccc4)c3c(=O)n2C)cc1	.	78*	.	.
CCN1CCC[C@H]1CNC(=O)c1cc(S(N)(=O)=O)ccc1OC	10	.	-5	1.1
O=C(NCCOc1ccccc1)c1cccc2c1C(=O)c1ccc(Cl)cc1S2(=O)=O	.	55*	.	.
Cc1ccc(Nc2nc(C3CC3)cs2)cc1	22	.	69*	0.3
O=C1Nc2ccccc2N(C(=O)c2c(F)cccc2F)C1c1nc2ccccc2[nH]1 (configuration not stated)	.	77*	.	.
O=C1c2ccccc2S(=O)(=O)N1CC1CC(c2ccccc2)=NO1 (configuration not stated)	7	18	24	0.8
